In ChEMBL document CHEMBL1154900, “Modified phenazines from an Indonesian Streptomyces sp” (2010):
Active and inactive are the calls of the source. No cut-off for these calls is given here.

Tests used:
[1] = test system: Pseudomonas aeruginosa; assay: Antibacterial activity against Pseudomonas aeruginosa at 24 ug/disk by agar diffusion method; format: functional, organism-based
Summary of the method: (§1)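 Disk agar diffusion screen. Each sample was loaded per disk at the stated amount, either 14 µg/disk or 24 and 56 µg/disk. All six organisms were tested in one panel: S. aureus, B. subtilis, E. coli, P. aeruginosa, the fungus M. miehei and the yeast C. albicans.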

[2] = test system: Rhizomucor miehei; assay: Antifungal activity against Mucor miehei at 24 ug/disk by agar diffusion method; format: functional, organism-based; summary of the method: as §1
[3] = test system: Candida albicans; assay: Antifungal activity against Candida albicans at 56 ug/disk by agar diffusion method; format: functional, organism-based; summary of the method: as §1
[4] = test system: Candida albicans; assay: Antifungal activity against Candida albicans at 24 ug/disk by agar diffusion method; format: functional, organism-based; summary of the method: as §1
[5] = test system: Escherichia coli; assay: Antibacterial activity against Escherichia coli at 56 ug/disk by agar diffusion method; format: functional, organism-based; summary of the method: as §1
[6] = test system: Pseudomonas aeruginosa; assay: Antibacterial activity against Pseudomonas aeruginosa at 56 ug/disk by agar diffusion method; format: functional, organism-based; summary of the method: as §1
[7] = test system: Escherichia coli; assay: Antibacterial activity against Escherichia coli at 24 ug/disk by agar diffusion method; format: functional, organism-based; summary of the method: as §1
[8] = test system: Rhizomucor miehei; assay: Antifungal activity against Mucor miehei at 56 ug/disk by agar diffusion method; format: functional, organism-based; summary of the method: as §1
[9] = test system: Bacillus subtilis; assay: Antibacterial activity against Bacillus subtilis at 56 ug/disk by agar diffusion method; format: functional, organism-based; summary of the method: as §1
[10] = test system: Bacillus subtilis; assay: Antibacterial activity against Bacillus subtilis at 24 ug/disk by agar diffusion method; format: functional, organism-based; summary of the method: as §1
[11] = test system: Staphylococcus aureus; assay: Antibacterial activity against Staphylococcus aureus at 24 ug/disk by agar diffusion method; format: functional; summary of the method: as §1
[12] = test system: Staphylococcus aureus; assay: Antibacterial activity against Staphylococcus aureus at 56 ug/disk by agar diffusion method; format: functional, organism-based; summary of the method: as §1

CCC(=O)C(C)C(=O)C1(C)Cc2ccc(OC)c3c2N(C1=O)c1cccc(C(=O)O)c1N3 (centres undefined) was tested, and the Activity [1] was “inactive”, the Activity [2] was “inactive” and the Activity [3] was “inactive”. The Activity [4] was “inactive”, the Activity [5] was “inactive” and the Activity [6] was “inactive”. The Activity [7] was “inactive”, the Activity [8] was “inactive” and the Activity [9] was “inactive”. For the same molecule, the Activity [10] was “inactive”, the Activity [11] was “inactive” and the Activity [12] was “inactive”.

In the case of CCC(=O)C(C)C(=O)C(C)(Cc1ccc(OC)c2nc3c(C(=O)O)cccc3nc12)C(=O)OC (centres undefined), the Activity [1] is reported as “inactive”, the Activity [2] is reported as “inactive” and the Activity [3] is reported as “inactive”. For the same molecule, the Activity [4] was “inactive”, the Activity [5] was “inactive” and the Activity [6] was “inactive”. The “inhibition zone (IZ)” value [7] was “inactive”, the Activity [8] was “inactive” and the Activity [9] was “inactive”. For the same molecule, the Activity [10] was “inactive”, the zone of inhibition at 24 µg/disc ([11]; read-out: IZ) was 14 mm and the Activity [12] was “inactive”.
